According to ChEMBL document CHEMBL1152189, “Beta-C-glycosiduronic acids and beta-C-glycosyl compounds: new PTP1B inhibitors” (Bioorg Med Chem Lett, 2008):

Columns and labels:
[1] = biological target: T1, Tyrosine-protein phosphatase non-receptor type 1 (Homo sapiens) (UniProt P18031); experiment: Inhibition of recombinant PTP1B at 20 ug/mL
T1 sequence (whole entry): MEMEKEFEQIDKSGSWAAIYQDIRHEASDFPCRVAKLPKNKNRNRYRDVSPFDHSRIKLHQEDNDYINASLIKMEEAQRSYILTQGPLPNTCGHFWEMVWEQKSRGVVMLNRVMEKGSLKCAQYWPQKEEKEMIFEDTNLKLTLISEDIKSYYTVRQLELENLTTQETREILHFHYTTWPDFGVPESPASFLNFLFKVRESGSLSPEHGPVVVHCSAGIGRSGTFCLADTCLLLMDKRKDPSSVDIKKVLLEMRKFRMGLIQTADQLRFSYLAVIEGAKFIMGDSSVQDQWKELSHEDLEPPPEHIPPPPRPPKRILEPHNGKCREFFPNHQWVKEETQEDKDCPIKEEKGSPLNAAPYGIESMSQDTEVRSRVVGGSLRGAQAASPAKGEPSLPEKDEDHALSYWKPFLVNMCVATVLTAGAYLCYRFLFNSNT
Procedure, shortened: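 pNPP hydrolysis by recombinant enzyme in 50 mM MOPS pH 6.5 with 2 mM pNPP. Read continuously at 405 nm for 2 min at 30 °C, and initial rate taken from early linear region. Inhibitor tested at 20 μg/mL. Mean of three experiments.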

[2] = biological target: T2, Tyrosine-protein phosphatase non-receptor type 1 (Homo sapiens, UniProt P18031); experiment: Inhibition of recombinant PTP1B
T2 sequence (P18031 whole entry): T1 sequence (whole entry)
Procedure, shortened: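 Recombinant enzyme, 30 nM, with 2 mM pNPP in 50 mM MOPS pH 6.5. Hydrolysis followed continuously at 405 nm for 2 min at 30 °C, and initial rate taken from early linear region. Inhibitor diluted around estimated IC50. IC50 from nonlinear fit of % inhibition vs [I] with Hill equation. Mean of three experiments, SD given.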

| inhibition [1] [%] | IC50 [2] [µM] | SMILES |
| --- | --- | --- |
| 99.7 | 2.44 | COc1ccc(OC)c([C@@H]2O[C@H](CNC(=O)c3ccccc3C(=O)O)[C@@H](OC(=O)c3ccccc3)[C@H](OC(=O)c3ccccc3)[C@H]2OC(=O)c2ccccc2)c1 |
| 94.1 | 5.27 | O=C1C=CC(=O)C([C@@H]2O[C@H](CNC(=O)c3ccccc3)[C@@H](O)[C@H](OC(=O)c3ccccc3)[C@H]2OC(=O)c2ccccc2)=C1 |
| 94.9 | 4.13 | COc1ccc(OC)c([C@@H]2O[C@H](CNC(=O)c3ccccc3)[C@@H](O)[C@H](OC(=O)c3ccccc3)[C@H]2OC(=O)c2ccccc2)c1 |
| 96.5 | 2.36 | COc1cc([C@@H]2O[C@H](CN=[N+]=[N-])[C@@H](OC(=O)c3ccccc3)[C@H](OC(=O)c3ccccc3)[C@H]2OC(=O)c2ccccc2)c(OC)c2ccccc12 |
| 83.4 | 4.52 | COc1ccc(OC)c([C@@H]2O[C@H](CNC(=O)c3ccccc3)[C@@H](OC(C)=O)[C@H](OC(=O)c3ccccc3)[C@H]2OC(=O)c2ccccc2)c1 |
| 92.1 | 0.77 | COc1cc([C@@H]2O[C@H](CNC(=O)c3ccccc3C(=O)O)[C@@H](OC(=O)c3ccccc3)[C@H](OC(=O)c3ccccc3)[C@H]2OC(=O)c2ccccc2)c(OC)c2ccccc12 |
| 99.5 | 1.12 | O=C(O[C@H]1[C@@H](OC(=O)c2ccccc2)[C@@H](C(=O)O)O[C@@H](C2=CC(=O)c3ccccc3C2=O)[C@@H]1OC(=O)c1ccccc1)c1ccccc1 |

Further lines, the compound ahead of its results:

| SMILES | inhibition [1] [%] | IC50 [2] [µM] |
| --- | --- | --- |
| CC(=O)O[C@H]1[C@@H](OC(C)=O)[C@@H](C(=O)O)O[C@@H](C2=CC(=O)c3ccccc3C2=O)[C@@H]1OC(C)=O | 88.2 | 16.6 |
| COc1ccc(OC)c([C@@H]2O[C@H](COC(C)=O)[C@H](NC(=O)c3ccccc3C(=O)O)[C@H](OC(C)=O)[C@H]2OC(C)=O)c1 | 49.5 | – |
| CC(=O)O[C@H]1[C@@H](OC(C)=O)[C@@H](C(=O)O)O[C@@H](C2=CC(=O)C=CC2=O)[C@@H]1OC(C)=O | 70.3 | 27.6 |
| CC(=O)O[C@@H]1[C@@H](OC(C)=O)[C@H](C2=CC(=O)C=CC2=O)O[C@H](C(=O)O)[C@H]1OC(C)=O | 84.7 | 20.4 |
| COc1ccc(OC)c([C@@H]2O[C@H](CNC(=O)c3ccccc3)[C@@H](OC(C)=O)[C@H](OC(C)=O)[C@H]2OC(C)=O)c1 | 12.1 | – |
| CC(=O)O[C@@H]1[C@@H](OC(C)=O)[C@H](C2=CC(=O)c3ccccc3C2=O)O[C@H](C(=O)O)[C@H]1OC(C)=O | 83.1 | 15.9 |
| CC(=O)O[C@@H]1[C@@H](OC(C)=O)[C@H](C2=CC(=O)C=CC2=O)O[C@H](CNC(=O)c2ccccc2)[C@H]1OC(C)=O | 26.6 | – |
